Experiments:
MIA PaCa-2 [1] = test: Effect on GLI2 gene expression in human MIAPaCa2 cells at 400 nM after 6 hrs by RNA sequence analysis relative to control; assay type: functional
Procedure, shortened: (§1)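 PANC-1 (0.35 x 10^6) or MIA PaCa-2 (1.5 x 10^6) cells seeded overnight in 60 mm plates, then exposed to 400 nM compound for 6 or 24 h; untreated cells as controls. Cells were mycoplasma-free and STR-certified. Differential expression by RNA-seq, called at FDR < 0.1.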

PANC-1 [2] = test: Effect on PFKFB4 gene expression in human PANC1 cells at 400 nM after 6 hrs by RNA sequence analysis relative to control; assay type: functional
MIA PaCa-2 [3] = test: Effect on PFKFB4 gene expression in human MIAPaCa2 cells at 400 nM after 6 hrs by RNA sequence analysis relative to control; assay type: functional
PANC-1 [4] = test: Effect on ULK1 gene expression in human PANC1 cells at 400 nM after 24 hrs by RNA sequence analysis relative to control; assay type: functional
Procedure, shortened: (§2)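 RNA-seq: cells seeded overnight in 60 mm plates (PANC-1 0.35 x 10^6, MIA PaCa-2 1.5 x 10^6 cells/well), then exposed to 400 nM compound for 6 or 24 h against untreated controls. Cell lines mycoplasma-free by RNA-capture ELISA and STR-profiled. Differentially expressed genes called at FDR < 0.1.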

MIA PaCa-2 [5] = test: Effect on SHC2 gene expression in human MIAPaCa2 cells at 400 nM after 6 hrs by RNA sequence analysis relative to control; assay type: functional; procedure, shortened: as §2
PANC-1 [6] = test: Effect on PFKL gene expression in human PANC1 cells at 400 nM after 6 hrs by RNA sequence analysis relative to control; assay type: functional
A549 = test: Growth inhibition of human A549 cells after 96 hrs by SRB assay; assay type: functional, cell-based; conditions: A549, 96 h
Procedure, shortened: (§3)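 Cell lines kept at 37 °C, 5% CO2 in medium with 10% FBS and 2 mM L-glutamine. Compound dissolved in water, filter-sterilised, 10 mM stock diluted into media. Growth read by 96 h sulforhodamine B assay, absorbance at 540 nm. IC50 taken from mean absorbance per concentration as % of untreated wells, >3 individual determinations with standard deviations.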

Mus musculus = test: Toxicity in CD-1 nude mouse xenografted with human MIAPaCa2 cells assessed as change in tumor ulceration at 15 mg/kg, iv administered twice weekly for 4 weeks measured for 40 days; assay type: organism-based; conditions: in vivo, 960 h
[7] = Binding affinity to 5'-FAM/3'-TAMRA labeled BCL2 promoter G-quadruplex DNA (unknown origin) assessed as change in melting temperature at 1 uM by FRET assay
Procedure, shortened: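 FRET melting with FAM/TAMRA dual-labelled oligonucleotides at 400 nM, annealed at 95 °C for 10 min in 60 mM potassium cacodylate pH 7.4 and slowly cooled. Ligand final 1 μM; solution contains 50 mM K+. Fluorescence read every 0.5 °C over 30–100 °C with 30 s hold, excitation 450–495 nm and emission 515–545 nm. ΔTm from curve fitting, triplicate measurements.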

MIA PaCa-2 [8] = test: Effect on PFKL gene expression in human MIAPaCa2 cells at 400 nM after 24 hrs by RNA sequence analysis relative to control; assay type: functional
PANC-1 [9] = test: Effect on GLI2 gene expression in human PANC1 cells at 400 nM after 24 hrs by RNA sequence analysis relative to control; assay type: functional; procedure, shortened: as §1
PANC-1 [10] = test: Effect on PRKCZ gene expression in human PANC1 cells at 400 nM after 24 hrs by RNA sequence analysis relative to control; assay type: functional; procedure, shortened: as §2
PANC-1 [11] = test: Effect on TEAD2 gene expression in human PANC1 cells at 400 nM after 24 hrs by RNA sequence analysis relative to control; assay type: functional; procedure, shortened: as §2
MIA PaCa-2 [12] = test: Effect on MAPK12 gene expression in human MIAPaCa2 cells at 400 nM after 24 hrs by RNA sequence analysis relative to control; assay type: functional
PANC-1 [13] = test: Effect on SHANK2 gene expression in human PANC1 cells at 400 nM after 6 hrs by RNA sequence analysis relative to control; assay type: functional; procedure, shortened: as §2
PANC-1 [14] = test: Effect on AKT1 gene expression in human PANC1 cells at 400 nM after 6 hrs by RNA sequence analysis relative to control; assay type: functional; procedure, shortened: as §1
PANC-1 [15] = test: Effect on AKT1S1 gene expression in human PANC1 cells at 400 nM after 24 hrs by RNA sequence analysis relative to control; assay type: functional; procedure, shortened: as §1
PANC-1 [16] = test: Effect on PIK3R3 gene expression in human PANC1 cells at 400 nM after 6 hrs by RNA sequence analysis relative to control; assay type: functional
PANC-1 [17] = test: Effect on SMO gene expression in human PANC1 cells at 400 nM after 24 hrs by RNA sequence analysis relative to control; assay type: functional; procedure, shortened: as §2
PANC-1 [18] = test: Effect on TEAD4 gene expression in human PANC1 cells at 400 nM after 6 hrs by RNA sequence analysis relative to control; assay type: functional; procedure, shortened: as §2
BXPC-3 = test: Growth inhibition of human BxPC3 cells after 96 hrs by SRB assay; assay type: functional, cell-based; conditions: BXPC-3, 96 h; procedure, shortened: as §3
MIA PaCa-2 [19] = test: Effect on mLST8 gene expression in human MIAPaCa2 cells at 400 nM after 6 hrs by RNA sequence analysis relative to control; assay type: functional; procedure, shortened: as §2
MIA PaCa-2 [20] = test: Effect on PRKCZ gene expression in human MIAPaCa2 cells at 400 nM after 6 hrs by RNA sequence analysis relative to control; assay type: functional; procedure, shortened: as §2
PANC-1 [21] = test: Effect on IQSEC1 gene expression in human PANC1 cells at 400 nM after 6 hrs by RNA sequence analysis relative to control; assay type: functional
MIA PaCa-2 [22] = test: Effect on PAK1 gene expression in human MIAPaCa2 cells at 400 nM after 24 hrs by RNA sequence analysis relative to control; assay type: functional
PANC-1 [23] = test: Effect on FASN gene expression in human PANC1 cells at 400 nM after 24 hrs by RNA sequence analysis relative to control; assay type: functional; procedure, shortened: as §1
PANC-1 [24] = test: Effect on PCK2 gene expression in human PANC1 cells at 400 nM after 24 hrs by RNA sequence analysis relative to control; assay type: functional
MIA PaCa-2 [25] = test: Effect on PIK3R3 gene expression in human MIAPaCa2 cells at 400 nM after 24 hrs by RNA sequence analysis relative to control; assay type: functional
Homo sapiens = species: Homo sapiens; test: Stabilization of G-quadruplex DNA in human PANC1 cells assessed as induction of DNA damage at G4 site by measuring increase in colocalization of BG4 and 53BP1 foci at 400 nM after 24 hrs by FITC/Cy5/DAPI staining based immunofluorescence assay relative to control; assay type: cell-based
PANC-1 [26] = test: Effect on CBFA2T3 gene expression in human PANC1 cells at 400 nM after 6 hrs by RNA sequence analysis relative to control; assay type: functional; procedure, shortened: as §1
MIA PaCa-2 [27] = test: Effect on AKT1 gene expression in human MIAPaCa2 cells at 400 nM after 24 hrs by RNA sequence analysis relative to control; assay type: functional; procedure, shortened: as §1

## O=C1c2ccc3c4c(c(NCCN5CCCC5)cc(c24)C(=O)N1CCCN1CCOCC1)C(=O)N(CCCN1CCOCC1)C3=O
MIA PaCa-2 [1]
  log2FC: -1.17
PANC-1 [2]
  log2FC: -0.57
MIA PaCa-2 [3]
  log2FC: -1.02
PANC-1 [4]
  log2FC: -0.81
MIA PaCa-2 [5]
  log2FC: -0.83
PANC-1 [6]
  log2FC: -0.21
A549
  IC50: 24 nM
Mus musculus
  Activity: Non-Toxic
[7]
  ΔTm: 13.3 °C
MIA PaCa-2 [8]
  log2FC: -1.18
PANC-1 [9]
  log2FC: 0.38
PANC-1 [10]
  log2FC: -1.23
PANC-1 [11]
  log2FC: 0.21
MIA PaCa-2 [12]
  log2FC: -1.23
PANC-1 [13]
  log2FC: -1.65
PANC-1 [14]
  log2FC: -0.18
PANC-1 [15]
  log2FC: -0.83
PANC-1 [16]
  log2FC: -0.16
PANC-1 [17]
  log2FC: -0.82
PANC-1 [18]
  log2FC: -0.23
BXPC-3
  IC50: 19 nM
MIA PaCa-2 [19]
  log2FC: -0.76
MIA PaCa-2 [20]
  log2FC: -1.87
PANC-1 [21]
  log2FC: -0.86
MIA PaCa-2 [22]
  log2FC: -1.13
PANC-1 [23]
  log2FC: -0.7
PANC-1 [24]
  log2FC: -0.56
MIA PaCa-2 [25]
  log2FC: -1.47
Homo sapiens
  Activity: 50%
PANC-1 [26]
  log2FC: -2.18
MIA PaCa-2 [27]
  log2FC: -0.98

Source: ChEMBL document CHEMBL4020827, “Targeting Multiple Effector Pathways in Pancreatic Ductal Adenocarcinoma with a G-Quadruplex-Binding Small Molecule” (J Med Chem, 2018)
